Paper PMC2837366 (Molecular cancer therapeutics, 2010)

How the values were obtained:
[1] = target: T1, PH domain of Akt2 (Homo sapiens, UniProt P31751); assay: SPR competitive binding assay, displacement from PtdIns
T1 sequence (P31751 5-108 limits assumed): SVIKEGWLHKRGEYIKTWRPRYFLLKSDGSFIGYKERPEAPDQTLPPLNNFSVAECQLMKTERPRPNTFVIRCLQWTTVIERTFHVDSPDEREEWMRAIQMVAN

[2] = system: PtdIns-3-K/PDPK1/Akt signaling in PC-3 prostate cells; assay: Reverse phase protein array in PC-3 cells; format: cell-based, human; settings: 0.1 µM, 16 hours, RPPA
Method in brief: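 PC-3 cells were held in serum-free medium for 8 hr. They were then exposed for 16 hr to test compound at 0.1–10 µM, to wortmannin, or to DMSO vehicle. Lysate protein was analysed by quantitative reverse phase protein array with 74 validated PtdIns-3-K/Akt/PDPK1 pathway antibodies. Values are means of 3 determinations, expressed relative to DMSO control.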

[3] = target: T2, PH domain of PDPK1 (Homo sapiens, UniProt O15530); assay: SPR competitive binding assay, displacement from PtdIns; settings: for binding to the PH domain of PDKP1: at concentrations up to 50 µM
T2 sequence (O15530 459-550 limits assumed): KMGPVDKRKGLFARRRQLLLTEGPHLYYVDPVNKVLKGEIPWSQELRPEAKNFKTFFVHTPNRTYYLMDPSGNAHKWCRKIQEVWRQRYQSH
Method in brief: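 Binding was measured by SPR on a Biacore 2000 with streptavidin chips carrying biotin-labelled PtdIns(3,4,5)P₃ liposomes. Expressed recombinant human PDPK1 PH domain was competed with increasing test compound concentrations. Ki was the concentration displacing 50% of the PH domain bound to the liposomes without drug. Values are means of 4 determinations.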

[4] = system: BxPC-3 pancreatic, MCF-7 breast or A-549 NSCL cancer xenografts; assay: Antitumor activity, effect of the carbon chain length; format: in vivo, mouse; settings: 200 mg/kg oral gavage twice a day for 10 days; BxPC-3, MCF-7, A-549 xenografts
Method in brief: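 Female scid mice received about 10⁷ log-phase cells in 0.2 ml PBS subcutaneously in the flank. MCF-7 cells were given in Matrigel, with a 60-day 17-β-estradiol pellet implanted the day before. Mice were stratified into groups of 8 with similar mean tumor volumes. Test compound was given orally in 0.1 ml sesame seed oil; controls received vehicle. Calipers were read twice weekly, with volume = d_short² × d_long ÷ 2. Growth rate over the dosing period was compared with control by Student's t-test. T/C is the treated growth rate as a percent of control.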

[5] = SPR displacement assay, in words

CCCCCCCCCCCCCCCCc1ccc(S(=O)(=O)Nc2nncs2)cc1 [C-16] was tested, and the “binding to the PH domain of Akt” value [1, 5] was “lower, although still appreciable, binding”.

In the case of COC[C@H]1OC(=O)c2coc3c2[C@@]1(C)C1=C(C3=O)[C@@H]2CCC(=O)[C@@]2(C)C[C@H]1OC(C)=O [wortmannin, reference compound], the phospho-Ser241-PDPK1 [2] is reported as “reduction”, the phospho-Ser473-Akt [2] is reported as “completely inhibited” and the “phospho-Ser657-protein kinase C (PKC)” value [2] is reported as “decreased”. The phospho-Thr308-Akt [2] was “reduction” and the “total SGK1” value [2] was “decreased”.

CN1N=C(N)c2cn([C@@H]3O[C@H](COP(=O)(O)O)[C@@H](O)[C@H]3O)c3ncnc1c23 [triciribine] was tested, and the “binding to the PH domain of Akt” value ([1]; at concentrations up to 50 µM) was “None of these compounds bound” and the “binding to the PH domain of PDKP1” value [3] was “None of these compounds bound”.

In the case of CCCCCCCCc1ccc(S(=O)(=O)Nc2nncs2)cc1 [C-8], the “antitumor activity (tumor growth rate)” value [4] is reported as “less activity”.

With CCCCCCCCCCCCCCc1ccc(S(=O)(=O)Nc2nncs2)cc1 [C-14] the “binding to the PH domain of Akt” value [1, 5] was “lower, although still appreciable, binding” and the “binding to the PH domain of PDPK1” value [3, 5] was “showed binding”.

CCCCc1ccc(S(=O)(=O)Nc2nncs2)cc1 [C-4] was tested, and the “antitumor activity (tumor growth rate)” value [4] was “very little activity”.

NC1(c2ccc(-c3nc4ccn5c(=O)[nH]nc5c4cc3-c3ccccc3)cc2)CCC1 [MK-2206] was tested, and the “binding to the PH domain of Akt” value [1, 5] was “bound very weakly”.

For CCCCCCCCCCCCCCCCCCOP(=O)([O-])OC1CC[N+](C)(C)CC1 [perifosine], the “binding to the PH domain of Akt” value ([1]; at concentrations up to 50 µM) was “None of these compounds bound” and the “binding to the PH domain of PDKP1” value [3] was “None of these compounds bound”.

In the case of CCCCCCCCCCCCCCCCCCc1ccc(S(=O)(=O)Nc2nncs2)cc1 [C-18], the “binding to the PH domain of Akt” value [1, 5] is reported as “lower, although still appreciable, binding”.

For CCCCCCc1ccc(S(=O)(=O)Nc2nncs2)cc1 [C-6], the “antitumor activity (tumor growth rate)” value [4] was “very little activity”.

For CCCCCCCCCCCCCCCCCCOCC(COP(=O)([O-])OCC[N+](C)(C)C)OC (stereo not shown) [edelfosine], the “binding to the PH domain of Akt” value ([1]; at concentrations up to 50 µM) was “None of these compounds bound” and the “binding to the PH domain of PDKP1” value [3] was “None of these compounds bound”.
